# Results reported in ChEMBL document CHEMBL4689842, “EUbOPEN Chemogenomics Library wave 1” (2021).
# Tested on: U2OS
# Test: Multiplex assay against U2OS
# Type: toxicity, cell-based
# Details: human
# Procedure, shortened: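 Cells stained live at seeding with Hoechst33342, BioTracker Green Microtubule Cytoskeleton Dye, MitoTracker Red and Annexin V Alexa Fluor 680 were imaged on a CQ1 microscope at 37°C and 5% CO2 after compound addition. Their classification by CellPathfinder machine-learning gating ran from Hoechst high-intensity objects versus normal cells, to healthy, pyknosed or fragmented nuclei among normal cells, to mitotic or apoptotic among pyknosed cells. Tubulin, mitochondrial-mass and membrane-permeability phenotypes are per cents of healthy-nucleus cells.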
# [1] = 12 h, 1 µM, compound concentration 1 uM, replicate 1
# [2] = 12 h, 1 µM, compound concentration 1 uM, replicate 2
# [3] = 12 h, 10 µM, compound concentration 10 uM, replicate 1
# [4] = 12 h, 10 µM, compound concentration 10 uM, replicate 2
# [5] = 24 h, 1 µM, compound concentration 1 uM, replicate 1
# [6] = 24 h, 1 µM, compound concentration 1 uM, replicate 2
# [7] = 24 h, 10 µM, compound concentration 10 uM, replicate 1
# [8] = 24 h, 10 µM, compound concentration 10 uM, replicate 2
# [9] = 48 h, 1 µM, compound concentration 1 uM, replicate 1
# [10] = 48 h, 1 µM, compound concentration 1 uM, replicate 2
# [11] = 48 h, 10 µM, compound concentration 10 uM, replicate 1
# [12] = 48 h, 10 µM, compound concentration 10 uM, replicate 2
compound,measurement,setting,value
CN1CCN(CCOc2cc(OC3CCOCC3)c3c(Nc4c(Cl)ccc5c4OCO5)ncnc3c2)CC1 [SARACATINIB],Population Apoptotic (%),[1],48%
same,Population Fragmented Nuclei (%),[1],15%
same,Population Healthy Nuclei (%),[1],69%
same,Population Hoechst High Intensity Objects (%),[1],5%
same,Population Membrane Permeable-Phenotype (%),[1],5%
same,Population Mitochondria Different-Phenotype (%),[1],20%
same,Population Mitotic Cells (%),[1],51%
same,Population Normal (%),[1],94%
same,Population Pyknosed Nuclei (%),[1],15%
same,Population Tubulin-Different-Phenotype (%),[1],15%
same,Total Cell Count,[1],138
same,Population Apoptotic (%),[2],70%
same,Population Fragmented Nuclei (%),[2],9%
same,Population Healthy Nuclei (%),[2],72%
same,Population Hoechst High Intensity Objects (%),[2],10%
same,Population Membrane Permeable-Phenotype (%),[2],0%
same,Population Mitochondria Different-Phenotype (%),[2],23%
same,Population Mitotic Cells (%),[2],30%
same,Population Normal (%),[2],90%
same,Population Pyknosed Nuclei (%),[2],18%
same,Population Tubulin-Different-Phenotype (%),[2],10%
same,Population Apoptotic (%),[3],63%
same,Population Fragmented Nuclei (%),[3],15%
same,Population Healthy Nuclei (%),[3],57%
same,Population Hoechst High Intensity Objects (%),[3],8%
same,Population Membrane Permeable-Phenotype (%),[3],29%
same,Population Mitochondria Different-Phenotype (%),[3],89%
same,Population Mitotic Cells (%),[3],36%
same,Population Normal (%),[3],91%
same,Population Pyknosed Nuclei (%),[3],26%
same,Population Tubulin-Different-Phenotype (%),[3],100%
same,Total Cell Count,[3],184
same,Population Apoptotic (%),[4],75%
same,Population Fragmented Nuclei (%),[4],9%
same,Population Healthy Nuclei (%),[4],71%
same,Population Hoechst High Intensity Objects (%),[4],7%
same,Population Membrane Permeable-Phenotype (%),[4],21%
same,Population Mitochondria Different-Phenotype (%),[4],100%
same,Population Mitotic Cells (%),[4],25%
same,Population Normal (%),[4],92%
same,Population Pyknosed Nuclei (%),[4],18%
same,Total Cell Count,[4],60
same,Population Apoptotic (%),[5],44%
same,Population Healthy Nuclei (%),[5],71%
same,Population Hoechst High Intensity Objects (%),[5],4%
same,Population Membrane Permeable-Phenotype (%),[5],4%
same,Population Mitochondria Different-Phenotype (%),[5],17%
same,Population Mitotic Cells (%),[5],55%
same,Population Normal (%),[5],95%
same,Population Pyknosed Nuclei (%),[5],13%
same,Population Tubulin-Different-Phenotype (%),[5],11%
same,Total Cell Count,[5],139
same,Population Apoptotic (%),[6],50%
same,Population Fragmented Nuclei (%),[6],14%
same,Population Healthy Nuclei (%),[6],67%
same,Population Hoechst High Intensity Objects (%),[6],8%
same,Population Membrane Permeable-Phenotype (%),[6],6%
same,Population Mitochondria Different-Phenotype (%),[6],13%
same,Population Mitotic Cells (%),[6],50%
same,Population Normal (%),[6],91%
same,Population Pyknosed Nuclei (%),[6],18%
same,Population Tubulin-Different-Phenotype (%),[6],4%
same,Population Apoptotic (%),[7],76%
same,Population Fragmented Nuclei (%),[7],18%
same,Population Healthy Nuclei (%),[7],60%
same,Population Hoechst High Intensity Objects (%),[7],5%
same,Population Membrane Permeable-Phenotype (%),[7],35%
same,Population Mitochondria Different-Phenotype (%),[7],97%
same,Population Mitotic Cells (%),[7],23%
same,Population Normal (%),[7],94%
same,Population Pyknosed Nuclei (%),[7],20%
same,Population Tubulin-Different-Phenotype (%),[7],100%
same,Total Cell Count,[7],224
same,Population Apoptotic (%),[8],85%
same,Population Fragmented Nuclei (%),[8],11%
same,Population Healthy Nuclei (%),[8],54%
same,Population Hoechst High Intensity Objects (%),[8],8%
same,Population Membrane Permeable-Phenotype (%),[8],21%
same,Population Mitochondria Different-Phenotype (%),[8],96%
same,Population Mitotic Cells (%),[8],14%
same,Population Normal (%),[8],91%
same,Population Pyknosed Nuclei (%),[8],34%
same,Population Tubulin-Different-Phenotype (%),[8],93%
same,Total Cell Count,[8],70
same,Population Apoptotic (%),[9],56%
same,Population Fragmented Nuclei (%),[9],13%
same,Population Healthy Nuclei (%),[9],67%
same,Population Hoechst High Intensity Objects (%),[9],5%
same,Population Membrane Permeable-Phenotype (%),[9],5%
same,Population Mitochondria Different-Phenotype (%),[9],12%
same,Population Mitotic Cells (%),[9],44%
same,Population Normal (%),[9],94%
same,Population Pyknosed Nuclei (%),[9],18%
same,Population Tubulin-Different-Phenotype (%),[9],7%
same,Population Apoptotic (%),[10],38%
same,Population Fragmented Nuclei (%),[10],10%
same,Population Healthy Nuclei (%),[10],73%
same,Population Hoechst High Intensity Objects (%),[10],6%
same,Population Membrane Permeable-Phenotype (%),[10],13%
same,Population Mitochondria Different-Phenotype (%),[10],16%
same,Population Mitotic Cells (%),[10],61%
same,Population Normal (%),[10],93%
same,Population Pyknosed Nuclei (%),[10],15%
same,Population Tubulin-Different-Phenotype (%),[10],14%
same,Population Apoptotic (%),[11],70%
same,Population Fragmented Nuclei (%),[11],24%
same,Population Healthy Nuclei (%),[11],36%
same,Population Hoechst High Intensity Objects (%),[11],7%
same,Population Membrane Permeable-Phenotype (%),[11],36%
same,Population Mitochondria Different-Phenotype (%),[11],88%
same,Population Mitotic Cells (%),[11],29%
same,Population Normal (%),[11],92%
same,Population Pyknosed Nuclei (%),[11],38%
same,Population Tubulin-Different-Phenotype (%),[11],96%
same,Total Cell Count,[11],278
same,Population Apoptotic (%),[12],73%
same,Population Fragmented Nuclei (%),[12],9%
same,Population Healthy Nuclei (%),[12],53%
same,Population Hoechst High Intensity Objects (%),[12],15%
same,Population Membrane Permeable-Phenotype (%),[12],48%
same,Population Mitochondria Different-Phenotype (%),[12],100%
same,Population Mitotic Cells (%),[12],26%
same,Population Normal (%),[12],84%
same,Population Pyknosed Nuclei (%),[12],37%
same,Population Tubulin-Different-Phenotype (%),[12],90%
same,Total Cell Count,[12],89
Cc1nc(-c2ccc(-c3ccc(C(=O)N4CCc5cc6c(cc54)C4(CCN(C)CC4)CO6)cc3)c(C)c2)no1 [SB-224289],Population Apoptotic (%),[1],50%
same,Population Fragmented Nuclei (%),[1],11%
same,Population Healthy Nuclei (%),[1],74%
same,Population Hoechst High Intensity Objects (%),[1],8%
same,Population Membrane Permeable-Phenotype (%),[1],6%
same,Population Mitochondria Different-Phenotype (%),[1],43%
same,Population Mitotic Cells (%),[1],50%
same,Population Normal (%),[1],91%
same,Population Pyknosed Nuclei (%),[1],13%
same,Population Tubulin-Different-Phenotype (%),[1],46%
same,Total Cell Count,[1],130
same,Population Apoptotic (%),[2],28%
same,Population Fragmented Nuclei (%),[2],4%
same,Population Healthy Nuclei (%),[2],81%
same,Population Hoechst High Intensity Objects (%),[2],12%
same,Population Membrane Permeable-Phenotype (%),[2],10%
same,Population Mitochondria Different-Phenotype (%),[2],42%
same,Population Mitotic Cells (%),[2],71%
same,Population Normal (%),[2],87%
same,Population Pyknosed Nuclei (%),[2],14%
same,Population Tubulin-Different-Phenotype (%),[2],37%
same,Total Cell Count,[2],65
same,Population Apoptotic (%),[3],62%
same,Population Fragmented Nuclei (%),[3],19%
same,Population Healthy Nuclei (%),[3],61%
same,Population Hoechst High Intensity Objects (%),[3],7%
same,Population Membrane Permeable-Phenotype (%),[3],45%
same,Population Mitochondria Different-Phenotype (%),[3],98%
same,Population Mitotic Cells (%),[3],37%
same,Population Normal (%),[3],92%
same,Population Pyknosed Nuclei (%),[3],19%
same,Population Tubulin-Different-Phenotype (%),[3],98%
same,Total Cell Count,[3],147
same,Population Apoptotic (%),[4],63%
same,Population Fragmented Nuclei (%),[4],7%
same,Population Healthy Nuclei (%),[4],77%
same,Population Hoechst High Intensity Objects (%),[4],11%
same,Population Membrane Permeable-Phenotype (%),[4],54%
same,Population Mitochondria Different-Phenotype (%),[4],100%
same,Population Mitotic Cells (%),[4],36%
same,Population Normal (%),[4],88%
same,Population Pyknosed Nuclei (%),[4],15%
same,Population Tubulin-Different-Phenotype (%),[4],100%
same,Total Cell Count,[4],56
same,Population Apoptotic (%),[5],53%
same,Population Healthy Nuclei (%),[5],75%
same,Population Hoechst High Intensity Objects (%),[5],6%
same,Population Membrane Permeable-Phenotype (%),[5],4%
same,Population Mitochondria Different-Phenotype (%),[5],40%
same,Population Mitotic Cells (%),[5],46%
same,Population Normal (%),[5],93%
same,Population Pyknosed Nuclei (%),[5],9%
same,Population Tubulin-Different-Phenotype (%),[5],25%
same,Total Cell Count,[5],152
same,Population Apoptotic (%),[6],0%
same,Population Fragmented Nuclei (%),[6],15%
same,Population Healthy Nuclei (%),[6],77%
same,Population Hoechst High Intensity Objects (%),[6],9%
same,Population Membrane Permeable-Phenotype (%),[6],6%
same,Population Mitochondria Different-Phenotype (%),[6],38%
same,Population Mitotic Cells (%),[6],100%
same,Population Normal (%),[6],90%
same,Population Pyknosed Nuclei (%),[6],7%
same,Population Tubulin-Different-Phenotype (%),[6],22%
same,Total Cell Count,[6],73
same,Population Apoptotic (%),[7],75%
same,Population Fragmented Nuclei (%),[7],24%
same,Population Healthy Nuclei (%),[7],51%
same,Population Hoechst High Intensity Objects (%),[7],9%
same,Population Membrane Permeable-Phenotype (%),[7],84%
same,Population Mitochondria Different-Phenotype (%),[7],98%
same,Population Mitotic Cells (%),[7],25%
same,Population Normal (%),[7],90%
same,Population Pyknosed Nuclei (%),[7],23%
same,Population Tubulin-Different-Phenotype (%),[7],98%
same,Total Cell Count,[7],171
same,Population Apoptotic (%),[8],76%
same,Population Fragmented Nuclei (%),[8],16%
same,Population Healthy Nuclei (%),[8],56%
same,Population Hoechst High Intensity Objects (%),[8],11%
same,Population Membrane Permeable-Phenotype (%),[8],86%
same,Population Mitochondria Different-Phenotype (%),[8],100%
same,Population Mitotic Cells (%),[8],23%
same,Population Normal (%),[8],88%
same,Population Pyknosed Nuclei (%),[8],26%
same,Population Tubulin-Different-Phenotype (%),[8],100%
same,Total Cell Count,[8],63
same,Population Apoptotic (%),[9],54%
same,Population Fragmented Nuclei (%),[9],12%
same,Population Healthy Nuclei (%),[9],77%
same,Population Hoechst High Intensity Objects (%),[9],6%
same,Population Membrane Permeable-Phenotype (%),[9],3%
same,Population Mitochondria Different-Phenotype (%),[9],15%
same,Population Mitotic Cells (%),[9],45%
same,Population Normal (%),[9],93%
same,Population Tubulin-Different-Phenotype (%),[9],15%
same,Total Cell Count,[9],156
same,Population Apoptotic (%),[10],50%
same,Population Fragmented Nuclei (%),[10],9%
same,Population Healthy Nuclei (%),[10],80%
same,Population Hoechst High Intensity Objects (%),[10],9%
same,Population Membrane Permeable-Phenotype (%),[10],8%
same,Population Mitochondria Different-Phenotype (%),[10],14%
same,Population Mitotic Cells (%),[10],50%
same,Population Normal (%),[10],90%
same,Population Pyknosed Nuclei (%),[10],10%
same,Population Tubulin-Different-Phenotype (%),[10],11%
same,Total Cell Count,[10],88
same,Population Apoptotic (%),[11],81%
same,Population Fragmented Nuclei (%),[11],27%
same,Population Healthy Nuclei (%),[11],28%
same,Population Hoechst High Intensity Objects (%),[11],15%
same,Population Membrane Permeable-Phenotype (%),[11],94%
same,Population Mitochondria Different-Phenotype (%),[11],97%
same,Population Mitotic Cells (%),[11],18%
same,Population Normal (%),[11],84%
same,Population Pyknosed Nuclei (%),[11],44%
same,Population Tubulin-Different-Phenotype (%),[11],97%
same,Total Cell Count,[11],225
same,Population Apoptotic (%),[12],88%
same,Population Fragmented Nuclei (%),[12],8%
same,Population Healthy Nuclei (%),[12],46%
same,Population Hoechst High Intensity Objects (%),[12],18%
same,Population Membrane Permeable-Phenotype (%),[12],75%
same,Population Mitochondria Different-Phenotype (%),[12],100%
same,Population Mitotic Cells (%),[12],11%
same,Population Normal (%),[12],81%
same,Population Pyknosed Nuclei (%),[12],45%
same,Population Tubulin-Different-Phenotype (%),[12],100%
same,Total Cell Count,[12],85
